Series [1] in a line: Inhibition of adenosine transporter in human HeLa cells assessed as reduction in [3H]adenosine uptake preincubated for 30 mins followed by [3H]adenosine addition and measured after 60 mins. Format: cell-based.
Series [2] in a line: Apparent permeability in pig LLC-PK1 cells. In kind it is ADME, cell-based, Sus scrofa.
Series [3] in a line: Intrinsic clearance in Beagle dog at 0.25 mg/kg, iv or 0.5 mg/kg, po. Format: ADME, organism-based, Canis lupus familiaris. As to conditions: in vivo.
The target in series [4] is T1, Phosphatidylinositol 4,5-bisphosphate 3-kinase catalytic subunit delta isoform (Homo sapiens, UniProt O00329).
T1 sequence (O00329 whole entry): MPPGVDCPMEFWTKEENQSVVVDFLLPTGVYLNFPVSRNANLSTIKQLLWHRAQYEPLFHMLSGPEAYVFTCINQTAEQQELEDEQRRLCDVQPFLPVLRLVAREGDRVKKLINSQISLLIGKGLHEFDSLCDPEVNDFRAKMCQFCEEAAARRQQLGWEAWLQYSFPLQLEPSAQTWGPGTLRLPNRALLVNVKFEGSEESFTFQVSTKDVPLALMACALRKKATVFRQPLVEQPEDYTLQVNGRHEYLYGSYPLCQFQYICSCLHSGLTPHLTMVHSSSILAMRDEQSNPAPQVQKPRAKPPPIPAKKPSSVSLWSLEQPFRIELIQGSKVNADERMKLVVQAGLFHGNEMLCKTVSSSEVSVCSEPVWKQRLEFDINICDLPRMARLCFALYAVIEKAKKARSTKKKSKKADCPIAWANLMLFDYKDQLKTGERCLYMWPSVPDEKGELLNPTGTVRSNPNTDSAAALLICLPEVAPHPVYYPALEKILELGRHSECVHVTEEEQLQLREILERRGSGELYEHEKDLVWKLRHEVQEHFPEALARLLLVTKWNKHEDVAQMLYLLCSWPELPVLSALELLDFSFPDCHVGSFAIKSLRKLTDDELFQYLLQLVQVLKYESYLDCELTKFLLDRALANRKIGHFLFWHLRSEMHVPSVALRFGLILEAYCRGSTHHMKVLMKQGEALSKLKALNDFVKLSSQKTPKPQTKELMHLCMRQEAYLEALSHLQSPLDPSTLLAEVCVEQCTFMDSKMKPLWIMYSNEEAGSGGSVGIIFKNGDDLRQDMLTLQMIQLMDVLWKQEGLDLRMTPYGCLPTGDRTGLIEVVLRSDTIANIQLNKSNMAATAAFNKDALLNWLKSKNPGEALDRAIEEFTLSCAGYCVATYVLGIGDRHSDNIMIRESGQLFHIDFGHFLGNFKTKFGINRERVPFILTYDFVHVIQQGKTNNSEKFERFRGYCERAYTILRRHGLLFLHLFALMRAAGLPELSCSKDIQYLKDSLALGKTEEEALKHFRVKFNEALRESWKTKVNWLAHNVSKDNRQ
The series is described as follows: Inhibition of PI3Kdelta in human whole blood assessed as reduction in antihuman IgE antibody-stimulated CD63 expression preincubated for 30 mins followed by antihuman IgE antibody stimulation and measured after 20 mins by FACS analysis. In kind it is tissue-based. In outline: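 Blood from healthy human volunteer donors, pre-incubated with compound (DMSO, varying concentrations) for 30 min at 37 °C. Basotest reagent B added for 30 min at 37 °C, then goat anti-human IgE (50 ng/mL in reagent A before addition) for 20 min at 37 °C. Stopped on ice, stained for CD63/IgE/CD203c/CD45 (20 min, 4 °C), RBC-lysed, and read by flow cytometry. IgE+ basophils gated, CD63+ scored; IC50 from sigmoidal fit of % inhibition.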
On the technique in general: Flow cytometry measures light scatter and fluorescence of single cells or particles in a stream.

The nature of series [5]: Inhibition of dog PI3Kdelta. Also on record: species or system Canis lupus familiaris.
For another series, the target named is Cytochrome P450 2C19 (Homo sapiens, UniProt P33261). The series is described as follows: Inhibition of CYP2C19 (unknown origin). In kind it is ADME.
Sequence of Cytochrome P450 2C19 (P33261 whole entry): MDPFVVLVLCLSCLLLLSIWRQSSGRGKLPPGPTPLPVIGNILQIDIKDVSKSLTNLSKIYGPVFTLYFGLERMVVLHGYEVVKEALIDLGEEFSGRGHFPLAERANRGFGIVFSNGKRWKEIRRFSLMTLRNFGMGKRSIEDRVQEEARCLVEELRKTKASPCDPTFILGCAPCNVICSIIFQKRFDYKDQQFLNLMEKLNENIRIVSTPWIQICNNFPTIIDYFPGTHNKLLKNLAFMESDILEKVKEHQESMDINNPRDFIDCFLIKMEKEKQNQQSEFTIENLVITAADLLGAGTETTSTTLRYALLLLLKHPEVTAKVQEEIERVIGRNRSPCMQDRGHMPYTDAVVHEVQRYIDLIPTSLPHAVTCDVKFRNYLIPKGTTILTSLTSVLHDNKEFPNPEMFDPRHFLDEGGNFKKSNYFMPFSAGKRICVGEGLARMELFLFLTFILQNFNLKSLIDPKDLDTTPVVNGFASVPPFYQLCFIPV
Series [6] is described as follows: Intrinsic clearance in rat hepatocytes. In kind it is ADME, cell-based, Hepatocyte. As to conditions: read-out: CLH.
In series [7] the target is T2, Phosphatidylinositol 4,5-bisphosphate 3-kinase catalytic subunit delta isoform (Mus musculus) (UniProt O35904).
T2 sequence (whole entry): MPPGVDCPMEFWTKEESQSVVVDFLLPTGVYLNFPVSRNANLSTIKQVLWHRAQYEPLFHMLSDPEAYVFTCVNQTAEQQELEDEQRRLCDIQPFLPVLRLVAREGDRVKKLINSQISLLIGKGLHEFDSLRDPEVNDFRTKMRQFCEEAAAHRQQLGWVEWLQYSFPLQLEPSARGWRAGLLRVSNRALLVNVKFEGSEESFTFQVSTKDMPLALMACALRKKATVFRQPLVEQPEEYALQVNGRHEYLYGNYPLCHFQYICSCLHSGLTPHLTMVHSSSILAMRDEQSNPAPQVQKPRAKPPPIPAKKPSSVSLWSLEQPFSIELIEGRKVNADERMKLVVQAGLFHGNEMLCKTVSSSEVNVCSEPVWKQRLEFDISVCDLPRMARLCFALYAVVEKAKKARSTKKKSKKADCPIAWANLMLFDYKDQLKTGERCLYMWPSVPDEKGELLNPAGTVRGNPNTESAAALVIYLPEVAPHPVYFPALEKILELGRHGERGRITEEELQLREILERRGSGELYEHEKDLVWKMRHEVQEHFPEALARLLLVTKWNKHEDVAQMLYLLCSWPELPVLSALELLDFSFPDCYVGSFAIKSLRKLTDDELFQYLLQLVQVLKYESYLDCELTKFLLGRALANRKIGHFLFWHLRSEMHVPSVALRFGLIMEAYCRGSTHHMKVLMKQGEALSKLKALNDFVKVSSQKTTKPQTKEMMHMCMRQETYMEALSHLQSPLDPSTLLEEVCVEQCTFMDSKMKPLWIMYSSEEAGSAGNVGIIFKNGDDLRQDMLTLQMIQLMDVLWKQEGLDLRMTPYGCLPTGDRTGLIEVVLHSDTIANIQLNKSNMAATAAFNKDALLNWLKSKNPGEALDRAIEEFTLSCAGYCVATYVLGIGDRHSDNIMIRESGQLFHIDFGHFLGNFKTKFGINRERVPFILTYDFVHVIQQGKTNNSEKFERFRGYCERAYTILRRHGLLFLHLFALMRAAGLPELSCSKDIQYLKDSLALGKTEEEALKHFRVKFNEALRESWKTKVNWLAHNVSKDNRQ
The series is described as follows: Inhibition of PI3Kdelta in Foxp3-GFP C57BL/6 mouse assessed as reduction in Treg population administered upto 7 days. As to conditions: dose 30-100 mg/kg, time day <=7. The procedure, abridged: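 C57BL/6 Foxp3-GFP reporter mice were dosed at 30 and 100 mg/kg/day for up to 7 days. Treg population was monitored by bioluminescence imaging 10 min after ip injection of 3 mg luciferin. Radiance was quantified as photons/s/cm²/steradian. Diphtheria toxin served as a positive control.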

Series [8] has as its system Rattus norvegicus. The series is described as follows: Immunomodulatory activity in ovalbumin induced Brown Norway rat allergic rhinitis model assessed as reduction in BAL count at 10 mg/kg, po administered for 2 days and treated with ovalbumin after 1 hr post second dose. Format: functional. Also on record: scale not given: the % may be the effect or the level left. The note with it: time 2 day. The procedure, abridged: (§1)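 Brown Norway rats were presensitized with ovalbumin, 0.020 mg ip daily for 14 days. They then received compound orally for 2 days (0.3–30 mg/kg range studied). Ovalbumin challenge came 1 h after the second dose. Eosinophil cell count in bronchoalveolar lavage was assessed 48 h later.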

Series [9] relates to Rattus norvegicus. The series is described as follows: Immunomodulatory activity in ovalbumin induced Brown Norway rat allergic rhinitis model assessed as reduction in BAL count at 30 mg/kg, po administered for 2 days and treated with ovalbumin after 1 hr post second dose. In kind it is functional, organism-based. The note with it: time 2.0 day. In outline:
as §1

pIC50: −log10 of the molar value. The source made the active and inactive calls. No cut-off for these calls is given here. Some results are limits rather than exact numbers.

On to `CCn1c(-c2cnc(C)nc2)nc2c(N[C@H]3CCN(C(=O)C4CC4)C3)ncnc21`, for which the pIC50 in series [1] was 5.30; in [4], 7.30; in [5], 8.60; on Cytochrome P450 2C19, under 4.30. Also, the apparent permeability (Papp) in series [2] came out at 220 nm/s. This molecule registered a CL in [3] of 0.372 L/h/kg. For the same molecule, the CLint scaled in series [6] was under 0.12 L/h/kg. The Activity result is “Dose-Dependent Effect” in series [7] and 50% in the series on Rattus norvegicus [8]. For the same molecule, the outcome in the series on Rattus norvegicus [9] was Active.

One may read the pIC50 as −log10 of the IC50, conventionally taken in molar units. By Papp is commonly meant the rate of passage across a membrane or cell layer, normalised by area and donor concentration.

The values above are taken from ChEMBL document CHEMBL4834420, “Projected Dose Optimization of Amino- and Hydroxypyrrolidine Purine PI3Kδ Immunomodulators” (J Med Chem, 2021).
